Tests used:
[1] = molecular target: 5-hydroxytryptamine receptor 4 (Rattus norvegicus) (UniProt Q62758); experiment: Antagonistic activity by ability to block serotonin induced relaxation (mediated by activation of 5-hydroxytryptamine 4 receptor) in carbamylcholine (10e-6 M) contracted esophagus at a concentration of 10e-6 M.; assay type: functional, tissue-based
Method in brief: (§1)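 Isolated rat esophagus precontracted with carbamylcholine (10^-6 M). Tissue was challenged with serotonin (1 µM) in the presence of the antagonist at a given concentration or of vehicle. Relaxation was recorded as % relaxation to 10^-6 M 5-HT, given as mean ± SEM with the number of determinations.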

[2] = molecular target: T1, Adrenergic receptor alpha-1 (Rattus norvegicus) (UniProt P15823+P23944+P43140); experiment: Affinity for the alpha-1 adrenergic receptor determined by the displacement of [3H]prazosin from rat whole brain tissue.; assay type: tissue-based
[3] = molecular target: T1, Adrenergic receptor alpha-1 (Rattus norvegicus); experiment: Binding affinity for Alpha-1 adrenergic receptor in rat aorta determined by block of norepinephrine induced contraction of rat aorta; assay type: tissue-based
[4] = molecular target: 5-hydroxytryptamine receptor 4 (Rattus norvegicus) (UniProt Q62758); experiment: Antagonistic activity evaluated by ability to block serotonin induced relaxation via 5-hydroxytryptamine 4 receptor) in carbamylcholine (10e-6 M) contracted esophagus at a concentration of 0.1 mg/kg (p.o.); assay type: functional, organism-based; design: dose 0.1 mg/kg
Method in brief: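 Rats were dosed with the antagonist by oral gavage. Esophagus was removed 3 h after dosing and challenged ex vivo with serotonin. Read-out was % relaxation of the carbamylcholine-contracted tissue to 10^-6 M 5-HT, given as mean ± SEM with the number of determinations.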

[5] = molecular target: 5-hydroxytryptamine receptor 4 (Rattus norvegicus) (UniProt Q62758); experiment: Antagonistic activity evaluated by ability to block serotonin induced relaxation (via 5-hydroxytryptamine 4 receptor) in carbamylcholine (10e-6 M) contracted esophagus at a concentration of 3*10e-8 M.; assay type: functional
Method in brief: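 Isolated rat esophagus precontracted with carbamylcholine (10^-6 M), then challenged with serotonin (1 μM) in the presence of antagonist at the stated concentration or vehicle. Read-out is % relaxation to serotonin, given as mean ± SEM with the number of determinations.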

[6] = molecular target: 5-hydroxytryptamine receptor 4 (Rattus norvegicus) (UniProt Q62758); experiment: Antagonistic activity evaluated by ability to block serotonin induced relaxation (mediated by activation of 5-hydroxytryptamine 4 receptor) in carbamylcholine (10e-6 M) contracted esophagus at a concentration of 10e-8 M.; assay type: functional, tissue-based; method in brief: as §1
[7] = molecular target: Serotonin 3 (5-HT3) receptor (Homo sapiens) (UniProt P46098+A5X5Y0+O95264+Q70Z44+Q8WXA8); experiment: The compound was tested for binding affinity against 5-hydroxytryptamine 3 receptor in guinea pig ileum.; assay type: tissue-based; settings: Cavia porcellus, target entry is the homologue from another species
[8] = molecular target: 5-hydroxytryptamine receptor 4 (Rattus norvegicus) (UniProt Q62758); experiment: Antagonistic activity evaluated by ability to block serotonin induced relaxation (mediated by activation of 5-hydroxytryptamine 4 receptor) in carbamylcholine (10e-6 M) contracted esophagus at a concentration of 10e-5 M.; assay type: functional, tissue-based; method in brief: as §1
[9] = molecular target: 5-hydroxytryptamine receptor 4 (Rattus norvegicus) (UniProt Q62758); experiment: Antagonistic activity by ability to block serotonin induced relaxation (mediated by activation of 5-hydroxytryptamine 4 receptor) in carbamylcholine (10e-6 M) contracted esophagus at a concentration of 10e-7 M.; assay type: functional, tissue-based; method in brief: as §1
[10] = molecular target: Serotonin 2 (5-HT2) receptor (Rattus norvegicus) (UniProt P30994+P08909+P14842); experiment: Binding affinity against 5-hydroxytryptamine 2 receptor in serotonin-induced contraction of the rat aorta; assay type: tissue-based
Serotonin 2 (5-HT2) receptor (Rattus norvegicus), sequence (P08909 whole entry, looked up): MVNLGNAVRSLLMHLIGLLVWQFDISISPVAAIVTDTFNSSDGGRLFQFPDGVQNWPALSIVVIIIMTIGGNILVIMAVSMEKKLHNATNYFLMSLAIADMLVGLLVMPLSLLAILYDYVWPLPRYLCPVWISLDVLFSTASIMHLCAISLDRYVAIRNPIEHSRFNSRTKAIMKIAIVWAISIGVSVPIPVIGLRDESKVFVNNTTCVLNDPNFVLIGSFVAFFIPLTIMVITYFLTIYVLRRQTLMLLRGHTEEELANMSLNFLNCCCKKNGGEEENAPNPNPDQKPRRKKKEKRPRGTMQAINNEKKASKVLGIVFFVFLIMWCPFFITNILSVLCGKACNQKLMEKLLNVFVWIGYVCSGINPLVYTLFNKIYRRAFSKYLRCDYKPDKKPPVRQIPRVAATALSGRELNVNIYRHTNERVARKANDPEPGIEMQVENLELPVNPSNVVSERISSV
Serotonin 2 (5-HT2) receptor (Rattus norvegicus), sequence (P14842 whole entry, looked up): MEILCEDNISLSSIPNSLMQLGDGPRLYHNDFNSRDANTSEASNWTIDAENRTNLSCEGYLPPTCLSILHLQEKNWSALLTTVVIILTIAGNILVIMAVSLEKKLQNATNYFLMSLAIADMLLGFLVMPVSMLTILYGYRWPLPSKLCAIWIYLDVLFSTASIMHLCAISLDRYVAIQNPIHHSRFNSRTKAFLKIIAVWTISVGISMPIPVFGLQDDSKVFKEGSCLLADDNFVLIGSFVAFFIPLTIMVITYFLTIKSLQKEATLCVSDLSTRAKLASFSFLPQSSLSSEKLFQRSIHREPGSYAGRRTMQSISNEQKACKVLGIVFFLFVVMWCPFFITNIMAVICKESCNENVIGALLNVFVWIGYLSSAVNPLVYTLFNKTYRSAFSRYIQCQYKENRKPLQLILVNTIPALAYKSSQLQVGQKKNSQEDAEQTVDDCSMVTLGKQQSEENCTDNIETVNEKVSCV
Serotonin 2 (5-HT2) receptor (Rattus norvegicus), sequence (P30994 whole entry, looked up): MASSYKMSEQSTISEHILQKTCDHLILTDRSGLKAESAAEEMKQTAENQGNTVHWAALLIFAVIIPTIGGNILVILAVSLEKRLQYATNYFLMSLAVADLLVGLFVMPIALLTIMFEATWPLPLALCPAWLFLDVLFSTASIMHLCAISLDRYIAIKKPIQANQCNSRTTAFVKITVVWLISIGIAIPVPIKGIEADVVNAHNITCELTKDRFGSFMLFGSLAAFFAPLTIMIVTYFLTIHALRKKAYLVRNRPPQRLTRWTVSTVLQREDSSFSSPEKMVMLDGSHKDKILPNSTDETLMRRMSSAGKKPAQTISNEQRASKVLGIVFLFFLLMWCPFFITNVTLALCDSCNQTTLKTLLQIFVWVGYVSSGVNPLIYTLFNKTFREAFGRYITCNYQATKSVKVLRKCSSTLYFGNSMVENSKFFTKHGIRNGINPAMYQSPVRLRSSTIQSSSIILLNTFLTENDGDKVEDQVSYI

5-hydroxytryptamine receptor 4 (Rattus norvegicus), sequence (Q62758 whole entry): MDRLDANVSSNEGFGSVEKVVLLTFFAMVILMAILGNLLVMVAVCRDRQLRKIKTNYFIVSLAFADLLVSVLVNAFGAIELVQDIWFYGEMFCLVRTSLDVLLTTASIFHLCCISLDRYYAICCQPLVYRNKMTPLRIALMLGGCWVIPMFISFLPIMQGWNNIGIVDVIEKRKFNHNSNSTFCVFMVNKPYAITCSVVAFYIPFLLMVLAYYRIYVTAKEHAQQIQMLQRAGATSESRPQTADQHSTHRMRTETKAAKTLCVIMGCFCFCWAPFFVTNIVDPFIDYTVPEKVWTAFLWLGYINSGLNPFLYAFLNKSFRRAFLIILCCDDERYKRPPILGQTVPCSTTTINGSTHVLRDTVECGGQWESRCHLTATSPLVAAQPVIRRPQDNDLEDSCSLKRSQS

CC(C)n1nc(C(=O)NCCN2CCN(Cc3ccccc3)CC2)c2ccccc21
Relaxation [1]: 9.1%

CC(C)n1nc(C(=O)NCCN2CCC(NC(=O)OCc3ccccc3)CC2)c2ccccc21
pKi [2]: 5.9 | pKb [3]: < 5 | Relaxation [4]: 21% | Relaxation [1]: 2.8%

CC(=O)NC1CCN(CCNC(=O)c2nn(C(C)C)c3ccccc23)CC1
Relaxation [5]: 33.5% | pKi [2]: < 4 | Relaxation [6]: 51.3% | Relaxation [4]: 19.1% | Relaxation [1]: 6.8%

CCn1cc(C(=O)NC2CC3CCC(C2)N3C)c2ccccc21 (centres undefined)
Relaxation [1]: 44.8%

CC(C)n1c(=O)n(C(=O)NC2CC3CCC(C2)N3C)c2ccccc21 (centres undefined)
Relaxation [5]: 13.8% | Relaxation [6]: 55% | pKb [7]: 7.5 | Relaxation [1]: 2.7%

CC(C)n1nc(C(=O)NCCN2CCC(NC(=O)NCc3ccccc3)CC2)c2ccccc21
Relaxation [4]: 30% | Relaxation [1]: 3.3%

CC(C)n1nc(C(=O)NCCN2CCCCCC2)c2ccccc21
pKi [2]: 5 | Relaxation [4]: 52% | Relaxation [1]: 4.8%

CN1[C@@H]2CC[C@H]1C[C@@H](OC(=O)c1c[nH]c3ccccc13)C2
Relaxation [8]: 26.4% | Relaxation [1]: 33.9%

CCC(=O)NC1CCN(CCNC(=O)c2nn(C(C)C)c3ccccc23)CC1
Relaxation [9]: 11.3% | Relaxation [4]: 36%

CCn1nc(C(=O)NC2CC3CCC(C2)N3C)c2ccccc21 (centres undefined)
Relaxation [1]: 6.7%

COc1cc(N)c(Cl)cc1C(=O)NC1CC2CCC(C1)N2C (centres undefined)
Relaxation [8]: 2.8% | Relaxation [1]: 5.4%

CC(C)n1c(=O)n(C(=O)NC2CC3CCC(C2)N3CCCOc2ccc(F)cc2)c2ccccc21 (centres undefined)
Relaxation [9]: 29.5% | Relaxation [1]: 2.1%

CC(C)n1nc(C(=O)NCCN2CCC(NC(=O)C(C)(C)C)CC2)c2ccccc21
Relaxation [5]: 35% | Relaxation [9]: 7.8% | Relaxation [6]: 50.5% | Relaxation [4]: 30% | Relaxation [1]: 3.3%

CN1C2CCCC1CC(NC(=O)c1nn(C)c3ccccc13)C2 (centres undefined)
Relaxation [8]: 21%

CCC(C)n1nc(C(=O)NC2CC3CCC(C2)N3C)c2ccccc21 (centres undefined)
Relaxation [5]: 46.3%

CC(C)C(=O)NC1CCN(CCNC(=O)c2nn(C(C)C)c3ccccc23)CC1
Relaxation [9]: 9% | Relaxation [6]: 34.8% | Relaxation [4]: 45%

CCCn1cc(C(=O)NC2CC3CCC(C2)N3C)c2ccccc21 (centres undefined)
Relaxation [1]: 34.3%

CC(C)n1nc(C(=O)NC2CCN(Cc3ccccc3)CC2)c2ccccc21
Relaxation [5]: 23.3% | Relaxation [9]: 24.5% | pKi [2]: < 4 | pKb [3]: < 5 | Relaxation [6]: 38.5% | pKb [10]: 5.5 | Relaxation [1]: 3.85%

CN1C2CCC1CC(NC(=O)c1c[nH]c3ccccc13)C2 (centres undefined)
Relaxation [1]: 60%

CC(C)n1nc(C(=O)NCCN2CCCC2)c2ccccc21
pKi [2]: < 4 | Relaxation [4]: 51% | Relaxation [1]: 4.3%

CC(C)n1nc(C(=O)NCCN2CCC(NC(=O)Cc3ccccc3)CC2)c2ccccc21
Relaxation [9]: 23.7% | Relaxation [4]: 39% | Relaxation [1]: 5.6%

CCCn1nc(C(=O)NC2CC3CCC(C2)N3C)c2ccccc21 (centres undefined)
Relaxation [1]: 2.5%

CC(C)n1nc(C(=O)NCCN2CCC(NC(=O)C34C[C@H]5C[C@@H](C3)C[C@@H](C4)C5)CC2)c2ccccc21
Relaxation [5]: 23.2% | Relaxation [9]: 11% | pKi [2]: 4.3 | Relaxation [6]: 48.1% | Relaxation [4]: 27%

CC(C)n1nc(C(=O)NC2CC3CCC(C2)N3CCCOc2ccc(F)cc2)c2ccccc21 (centres undefined)
Relaxation [9]: 22.2% | Relaxation [1]: 17.7%

CCN(CC)CCNC(=O)c1nn(C(C)C)c2ccccc12
Relaxation [1]: 26.8%

CC(C)n1nc(C(=O)NC2CCN(CCNC(=O)C34C[C@H]5C[C@@H](C3)C[C@@H](C4)C5)CC2)c2ccccc21
Relaxation [9]: 38.5% | Relaxation [1]: 1%

CC(C)n1nc(C(=O)NC2CCN(C)CC2)c2ccccc21
Relaxation [5]: 37.3% | pKb [7]: 6.3

CCCCC(=O)NC1CCN(CCNC(=O)c2nn(C(C)C)c3ccccc23)CC1
Relaxation [9]: 25.6% | Relaxation [6]: 51% | Relaxation [4]: 38%

CCCn1c(=O)n(C(=O)NC2CC3CCC(C2)N3C)c2ccccc21 (centres undefined)
Relaxation [5]: 30.7% | Relaxation [1]: 4.3%

CC(C)n1nc(C(=O)NCCN2CCCCC2)c2ccccc21
Relaxation [9]: 22% | pKi [2]: 4.8 | pKb [3]: 4.9 | Relaxation [4]: 38% | pKb [7]: 5.8 | Relaxation [8]: 6.6% | pKb [10]: < 5

CC(C)n1nc(C(=O)NCCN2CCc3ccccc3C2)c2ccccc21
Relaxation [4]: 41% | Relaxation [1]: 20.3%

CN1[C@@H]2CC[C@H]1C[C@@H](NC(=O)c1cc(Cl)cc3c1OC(C)(C)C3)C2
pKb [7]: 8.78 | Relaxation [8]: 22.2% | Relaxation [1]: 37%

From ChEMBL document CHEMBL1131384, “Synthesis and structure-activity relationships of potent and orally active 5-HT4 receptor antagonists: indazole and benzimidazolone derivatives” (J Med Chem, 1998)
